Data published in ChEMBL document CHEMBL1681752, “Discovery of novel (4-piperidinyl)-piperazines as potent and orally active acetyl-CoA carboxylase 1/2 non-selective inhibitors: F-Boc and triF-Boc groups are acid-stable bioisosteres for the Boc group” (Bioorg Med Chem, 2011).

Tests used:
Acetyl-CoA carboxylase [1] = target: Acetyl-CoA carboxylase (Rattus norvegicus, UniProt P11497+Q1HEC0); experiment: Inhibition of rat ACC1/2 assessed as malonyl-CoA synthesis; assay type: protein assay
In short: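 Rat liver cytosolic ACC is preincubated with compound or DMSO for 30 min at 37 °C in Tris acetate pH 7.5 buffer. The reaction uses the liver-ACC substrate mix: 2.12 mM ATP, 18.2 mM NaHCO3 and [14C]acetyl-CoA. Residual acetyl-CoA is removed as acetyl-carnitine on cation-exchange resin, and [14C]malonyl-CoA in the eluate is counted. IC50 is the mean of at least two experiments.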

[2] = Metabolic stability in human liver microsomes assessed as compound recovery after 15 mins by LC-MS/MS; assay type: ADME, Microsome; details: read-out: Stability
In short: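 Compound is incubated at 37 °C with 1 mg/mL human liver microsomes in phosphate buffer with an NADPH-generating system (glucose-6-phosphate, NADP, G6P dehydrogenase) plus MgCl2 and KCl. Levels at 0 and 15 min are measured by LC–MS/MS, and percent remaining is taken from their ratio.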

Acetyl-CoA carboxylase [3] = target: Acetyl-CoA carboxylase (Homo sapiens, UniProt Q13085+O00763); experiment: Inhibition of human ACC1/2 assessed as [14C]malonyl-CoA synthesis; assay type: protein assay
In short: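 Enzyme source: human liver cytosol, ammonium sulfate precipitated (30%) and anion-exchange purified in MOPS pH 7.5 buffer. It is preincubated with compound or DMSO for 30 min at 37 °C in Tris acetate pH 7.5 buffer. Substrates are 2.12 mM ATP, 18.2 mM NaHCO3 and [14C]acetyl-CoA. Unreacted acetyl-CoA is converted to acetyl-carnitine and retained on cation-exchange resin, and eluted [14C]malonyl-CoA is counted. IC50 is the mean of at least two experiments.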

HepG2 = experiment: Inhibition of fatty acid synthesis in human HepG2 cells assessed as [14C]acetate incorporation after 2 hrs by liquid scintillation counter; assay type: functional, cell-based; details: HepG2, 2 h
In short: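 HepG2 cells are plated at 3 × 10^5/well and grown 48 h in DMEM/10% FBS. They are serum-starved 1 h in DMEM with 1.5% BSA, with or without compound. Radiolabelled acetate is added for 2 h. Cells are washed, then saponified with KOH for 2 h at 70 °C. After hexane washes and acidification to pH <2, fatty acids are extracted into hexane.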

[4] = Chemical stability of the compound in simulated gastric media assessed as compound recovery at pH 1.2 after 3 hrs by HPLC method; assay type: physicochemical; details: read-out: Stability
In short: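 Acid stability: compound is held in aqueous solution at pH 1.2 for 3 h at 37 °C. Parent remaining is quantified by HPLC.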

IC50 (Acetyl-CoA carboxylase [1])	remaining at 0.25 h [2]	IC50 (Acetyl-CoA carboxylase [3])	remaining at 3 h [4]	SMILES	IC50 (HepG2)
	7%	98 nM		CCNC(=O)Nc1sc2cc(C(F)(F)F)ccc2c1C(=O)N1CCN(C2CCN(C(=O)OC(C)(C)C(F)(F)F)CC2)CC1	
		117 nM		CCNC(=O)Nc1sc2ccncc2c1C(=O)N1CCN(C2CCN(C(=O)OC(C)(C)C(F)(F)F)CC2)CC1	
	67%	41 nM		CCNC(=O)Nc1sc2cnccc2c1C(=O)N1CCN(C2CCN(C(=O)OC(C)(C)C(F)(F)F)CC2)CC1	152 nM
	5%	31 nM	100%	CCNC(=O)Nc1sc2ccccc2c1C(=O)N1CCN(C2CCN(C(=O)OC(C)(C)C(F)(F)F)CC2)CC1	81 nM
	3%	17 nM	98%	CCNC(=O)Nc1sc2ccccc2c1C(=O)N1CCN(C2CCN(C(=O)OC(C)(C)CF)CC2)CC1	61 nM
		55 nM		CCNC(=O)Nc1sc2ccccc2c1C(=O)N1CCN(C2CCN(C(=O)OCC)CC2)CC1	228 nM
	51%	38 nM		CCNC(=O)Nc1sc2cc(Cl)ccc2c1C(=O)N1CCN(C2CCN(C(=O)OC(C)(C)C(F)(F)F)CC2)CC1	
		24 nM	23%	CCNC(=O)Nc1sc2ccccc2c1C(=O)N1CCN(C2CCN(C(=O)OC(C)(C)C)CC2)CC1	79 nM
	17%	62 nM		CCNC(=O)Nc1sc2cc(F)ccc2c1C(=O)N1CCN(C2CCN(C(=O)OC(C)(C)C(F)(F)F)CC2)CC1	
		109 nM		CCNC(=O)Nc1sc2ccccc2c1C(=O)N1CCN(C2CCN(C(=O)C(C)(C)C)CC2)CC1	450 nM
		175 nM		CCNC(=O)Nc1sc2ccccc2c1C(=O)N1CCN(C2CCN(C(=O)OC)CC2)CC1	
	84%	32 nM		CCNC(=O)Nc1sc2cc(C)ccc2c1C(=O)N1CCN(C2CCN(C(=O)OC(C)(C)CF)CC2)CC1	73 nM
	3%	45 nM		CCNC(=O)Nc1sc2ncccc2c1C(=O)N1CCN(C2CCN(C(=O)OC(C)(C)C(F)(F)F)CC2)CC1	67 nM
	3%	28 nM		CCNC(=O)Nc1sc2ccccc2c1C(=O)N1CCN(C2CCN(C(=O)OC(C)C)CC2)CC1	208 nM
	29%	27 nM		CCNC(=O)Nc1sc2cc(OC)ccc2c1C(=O)N1CCN(C2CCN(C(=O)OC(C)(C)C(F)(F)F)CC2)CC1	67 nM
	13%	12 nM		CCNC(=O)Nc1sc2cccnc2c1C(=O)N1CCN(C2CCN(C(=O)OC(C)(C)C(F)(F)F)CC2)CC1	49 nM

Further lines, the compound ahead of its results:

SMILES	IC50 (Acetyl-CoA carboxylase [1])	remaining at 0.25 h [2]	IC50 (Acetyl-CoA carboxylase [3])	remaining at 3 h [4]	IC50 (HepG2)
CC(=O)N1CCC(C(=O)N2CCC(N3CCN(C(=O)c4cc(-c5ccc(C)cc5)nc(-c5ccc(C)cc5)c4)CC3)CC2)CC1	70 nM				
CCNC(=O)Nc1sc2ccccc2c1C(=O)N1CCN(C2CCN(C(=O)C(C)C)CC2)CC1			131 nM		
CCNC(=O)Nc1sc2ccccc2c1C(=O)N1CCN(C2CCN(C(=O)OC3CCCCC3)CC2)CC1			76 nM		635 nM
CCCC(=O)N1CCC(N2CCN(C(=O)c3c(NC(=O)NCC)sc4ccccc34)CC2)CC1			242 nM		
CCNC(=O)Nc1sc2ccccc2c1C(=O)N1CCN(C2CCN(C(C)=O)CC2)CC1			1864 nM		
CCNC(=O)Nc1sc2ccccc2c1C(=O)N1CCN(C2CCN(C(=O)OC3CCCC3)CC2)CC1			52 nM		512 nM
CCNC(=O)Nc1sc2ccccc2c1C(=O)N1CCN(C2CCN(C(=O)CC)CC2)CC1			597 nM		
CCNC(=O)Nc1sc2ccccc2c1C(=O)N1CCN(C2CCN(C(=O)C3CCN(C(C)=O)CC3)CC2)CC1.O=C(O)/C=C\C(=O)O			74 nM		
CCNC(=O)Nc1sc2ccccc2c1C(=O)N1CCN(C2CCN(C(=O)C3CCCCC3)CC2)CC1			81 nM		146 nM
CCNC(=O)Nc1sc2ccccc2c1C(=O)N1CCN(C2CCN(C(=O)C3CCCC3)CC2)CC1.O=C(O)/C=C\C(=O)O			49 nM		309 nM
CCNC(=O)Nc1sc2ccccc2c1C(=O)N1CCN(C2CCN(C(=O)CC(C)C)CC2)CC1			144 nM		
CCCCC(=O)N1CCC(N2CCN(C(=O)c3c(NC(=O)NCC)sc4ccccc34)CC2)CC1			207 nM		
CCNC(=O)Nc1sc2ccccc2c1C(=O)N1CCN(C2CCN(C(=O)NC(C)(C)C)CC2)CC1			119 nM		775 nM
CC(=O)N1CCC(C(=O)N2CCC(N3CCN(C(=O)c4cc(-c5ccc(C)cc5)nc(-c5ccc6[nH]c(C)c(C)c6c5)c4)CC3)CC2)CC1			33 nM		294 nM
CCNC(=O)Nc1sc2cc(C)ccc2c1C(=O)N1CCN(C2CCN(C(=O)OC(C)C)CC2)CC1		77%	60 nM		628 nM
CCNC(=O)Nc1sc2ccc(C)cc2c1C(=O)N1CCN(C2CCN(C(=O)OC(C)C)CC2)CC1		3%	32 nM		254 nM
